Reference: ChEMBL document CHEMBL1687913, “Structure-activity relationship, conformational and biological studies of temporin L analogues” (J Med Chem, 2011)
Converted amounts (≈) assume the structure as drawn. Where a SMILES comes first, the peptide text is derived from it. [ ]: non-standard residue; d: D form. Orn = NCCC[C@H](N)C(=O)O

Tests used:
[1] = system: Streptococcus pyogenes; experiment: Antibacterial activity against Streptococcus pyogenes ATCC 21547 after 18 to 20 hrs by microbroth dilution method; type: functional
Outline: (§1)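 CLSI microbroth dilution, adapted. Mid-log bacteria, 2 × 10^6 CFU/mL in Mueller-Hinton broth, mixed 1:1 with MH broth holding peptide in serial 2-fold dilutions in 20% ethanol (0.75-48 μM). Incubated 18-20 h at 37 °C; growth read as A600. MIC is the lowest concentration giving 100% growth inhibition.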

[2] = system: Escherichia coli; experiment: Antibacterial activity against Escherichia coli D21 after 18 to 20 hrs by microbroth dilution method; type: functional; outline: as §1
[3] = Toxicity in human erythrocytes assessed as hemolysis at 3 uM after 40 mins; type: cell-based, Erythrocyte; conditions: read-out: Activity
Outline: (§2)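 Human red blood cells suspended in 0.9% (w/v) NaCl and incubated 40 min at 37 °C with gentle mixing with serial 2-fold peptide dilutions (peptide predissolved in 20% ethanol). Spun 5 min at 900g; supernatant read at 415 nm. Cells lysed in distilled water set the 100% lysis reference.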

[4] = Toxicity in human erythrocytes assessed as hemolysis at 12 uM after 40 mins; type: cell-based, Erythrocyte; conditions: read-out: Activity; outline: as §2
[5] = Toxicity in human erythrocytes assessed as hemolysis at 1.5 uM after 40 mins; type: cell-based, Erythrocyte; conditions: read-out: Activity; outline: as §2
[6] = system: Acinetobacter baumannii; experiment: Antibacterial activity against Acinetobacter baumannii ATCC 19606 after 18 to 20 hrs by microbroth dilution method; type: functional; outline: as §1
[7] = system: Pseudomonas syringae; experiment: Antibacterial activity against Pseudomonas syringae pv tobaci after 18 to 20 hrs by microbroth dilution method; type: functional; outline: as §1
[8] = system: Saccharomyces cerevisiae; experiment: Antifungal activity against Saccharomyces cerevisiae after 18 to 20 hrs by microbroth dilution method; type: functional
Outline: (§3)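 Yeasts tested by adapted CLSI microbroth dilution in Winge medium. Peptide given in serial 2-fold dilutions (0.75-48 μM, made in 20% ethanol). Incubation 18-20 h at 30 °C, read at A600. MIC taken as the concentration giving complete (100%) growth inhibition.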

[9] = system: Schizosaccharomyces pombe; experiment: Antifungal activity against Schizosaccharomyces pombe after 18 to 20 hrs by microbroth dilution method; type: functional; outline: as §3
[10] = system: Yersinia pseudotuberculosis; experiment: Antibacterial activity against Yersinia pseudotuberculosis YPIII after 18 to 20 hrs by microbroth dilution method; type: functional
Outline: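 Broth microdilution adapted from CLSI. Mid-log bacteria at 2 × 10^6 CFU/mL in Mueller-Hinton broth were mixed 1:1 with MH broth containing peptide in serial 2-fold dilutions (peptide in 20% ethanol), 0.75-48 μM. Plates were incubated 18-20 h at 37 °C and growth was read as A600. MIC is the concentration giving 100% growth inhibition.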

[11] = system: Pseudomonas aeruginosa; experiment: Antibacterial activity against Pseudomonas aeruginosa ATCC 27853 after 18 to 20 hrs by microbroth dilution method; type: functional; outline: as §1
[12] = system: Pseudomonas aeruginosa; experiment: Antibacterial activity against Pseudomonas aeruginosa ATCC 15692 after 18 to 20 hrs by microbroth dilution method; type: functional; outline: as §1
[13] = system: Staphylococcus aureus; experiment: Antibacterial activity against Staphylococcus aureus Cowan I after 18 to 20 hrs by microbroth dilution method; type: functional; outline: as §1
[14] = system: Candida albicans; experiment: Antifungal activity against Candida albicans ATCC 10231 after 18 to 20 hrs by microbroth dilution method; type: functional; outline: as §3
[15] = system: Acinetobacter junii; experiment: Antibacterial activity against […] Acinetobacter junii RT-4 after 18 to 20 hrs by microbroth dilution method; type: functional; outline: as §1
[16] = system: Escherichia coli; experiment: Antibacterial activity against Escherichia coli ATCC 25922 after 18 to 20 hrs by microbroth dilution method; type: functional; outline: as §1
[17] = system: Staphylococcus epidermidis; experiment: Antibacterial activity against Staphylococcus epidermidis ATCC 12228 after 18 to 20 hrs by microbroth dilution method; type: functional; outline: as §1
[18] = system: Priestia megaterium; experiment: Antibacterial activity against Bacillus megaterium Bm11 after 18 to 20 hrs by microbroth dilution method; type: functional; outline: as §1
[19] = system: Staphylococcus aureus; experiment: Antibacterial activity against Staphylococcus aureus ATCC 25923 after 18 to 20 hrs by microbroth dilution method; type: functional; outline: as §1
[20] = system: Staphylococcus capitis; experiment: Antibacterial activity against Staphylococcus capitis after 18 to 20 hrs by microbroth dilution method; type: functional; outline: as §1
[21] = Toxicity in human erythrocytes assessed as hemolysis at 6 uM after 40 mins; type: cell-based, Erythrocyte; conditions: read-out: Activity; outline: as §2
[22] = system: Enterococcus faecalis; experiment: Antibacterial activity against Enterococcus faecalis ATCC 29212 after 18 to 20 hrs by microbroth dilution method; type: functional; outline: as §1
[23] = Toxicity in human erythrocytes assessed as hemolysis at 24 uM after 40 mins; type: cell-based, Erythrocyte; conditions: read-out: Activity; outline: as §2

Structure (SMILES)	MIC [1]	MIC [2]	hemolysis at 40 min, 3 µM [3]	hemolysis at 40 min, 12 µM [4]	hemolysis at 40 min, 1.5 µM [5]	MIC [6]	MIC [7]	MIC [8]	MIC [9]	MIC [10]	MIC [11]	MIC [12]	MIC [13]	MIC [14]	MIC [15]	MIC [16]	MIC [17]	MIC [18]	MIC [19]	MIC [20]	other results
CC[C@H](C)[C@H](NC(=O)[C@H](CCCCN)NC(=O)CNC(=O)[C@H](CC(C)C)NC(=O)[C@H](Cc1ccccc1)NC(=O)[C@H](CCCCN)NC(=O)[C@H](CO)NC(=O)[C@H](Cc1ccccc1)NC(=O)[C@H](Cc1c[nH]c2ccccc12)NC(=O)[C@H](CCC(N)=O)NC(=O)[C@@H](NC(=O)[C@@H](N)Cc1ccccc1)C(C)C)C(=O)N[C@@H](CC(C)C)C(N)=O (H-FVQWFSKFLGKIL-NH2)	6 µM (≈ 9.67 µg/mL)	24 µM (≈ 38.7 µg/mL)	5%	59%	2.6%	6 µM (≈ 9.67 µg/mL)	24 µM (≈ 38.7 µg/mL)	6 µM (≈ 9.67 µg/mL)	6 µM (≈ 9.67 µg/mL)	6 µM (≈ 9.67 µg/mL)	48 µM (≈ 77.4 µg/mL)	24 µM (≈ 38.7 µg/mL)	12 µM (≈ 19.3 µg/mL)	12 µM (≈ 19.3 µg/mL)	6 µM (≈ 9.67 µg/mL)	12 µM (≈ 19.3 µg/mL)	6 µM (≈ 9.67 µg/mL)	3 µM (≈ 4.84 µg/mL)	6 µM (≈ 9.67 µg/mL)	6 µM (≈ 9.67 µg/mL)	hemolysis at 40 min, 6 µM [21]: 14%; MIC [22]: 12 µM (≈ 19.3 µg/mL); hemolysis at 40 min, 24 µM [23]: 100%
CC[C@H](C)[C@H](NC(=O)[C@H](CCCNC(=N)N)NC(=O)CNC(=O)[C@H](CC(C)C)NC(=O)[C@H](Cc1ccccc1)NC(=O)[C@H](CCCCN)NC(=O)[C@H](CO)NC(=O)[C@H](Cc1ccccc1)NC(=O)[C@H](Cc1c[nH]c2ccccc12)NC(=O)[C@H](CCC(N)=O)NC(=O)[C@@H](NC(=O)[C@@H](N)Cc1ccccc1)C(C)C)C(=O)N[C@@H](CC(C)C)C(N)=O [TEMPORIN L]	6 µM (≈ 9.84 µg/mL)	12 µM (≈ 19.7 µg/mL)	13%	92%	3%	6 µM (≈ 9.84 µg/mL)	6 µM (≈ 9.84 µg/mL)	6 µM (≈ 9.84 µg/mL)	6 µM (≈ 9.84 µg/mL)	3 µM (≈ 4.92 µg/mL)	> 48 µM	24 µM (≈ 39.4 µg/mL)	3 µM (≈ 4.92 µg/mL)	12 µM (≈ 19.7 µg/mL)	3 µM (≈ 4.92 µg/mL)	12 µM (≈ 19.7 µg/mL)	3 µM (≈ 4.92 µg/mL)	1.5 µM (≈ 2.46 µg/mL)	3 µM (≈ 4.92 µg/mL)	1.5 µM (≈ 2.46 µg/mL)	hemolysis at 40 min, 6 µM [21]: 48%; MIC [22]: 6 µM (≈ 9.84 µg/mL); hemolysis at 40 min, 24 µM [23]: 94%
CC[C@H](C)[C@H](NC(=O)[C@H](CCCN)NC(=O)CNC(=O)[C@H](CC(C)C)NC(=O)[C@H](Cc1ccccc1)NC(=O)[C@H](CCCCN)NC(=O)[C@H](CO)NC(=O)[C@H](Cc1ccccc1)NC(=O)[C@H](Cc1c[nH]c2ccccc12)NC(=O)[C@H](CCC(N)=O)NC(=O)[C@@H](NC(=O)[C@@H](N)Cc1ccccc1)C(C)C)C(=O)N[C@@H](CC(C)C)C(N)=O (H-FVQWFSKFLG[Orn]IL-NH2)	24 µM (≈ 38.4 µg/mL)	12 µM (≈ 19.2 µg/mL)	7%	62%	3%	12 µM (≈ 19.2 µg/mL)	12 µM (≈ 19.2 µg/mL)	12 µM (≈ 19.2 µg/mL)	12 µM (≈ 19.2 µg/mL)	3 µM (≈ 4.79 µg/mL)	24 µM (≈ 38.4 µg/mL)	24 µM (≈ 38.4 µg/mL)	1.5 µM (≈ 2.4 µg/mL)	6 µM (≈ 9.59 µg/mL)	12 µM (≈ 19.2 µg/mL)	12 µM (≈ 19.2 µg/mL)	3 µM (≈ 4.79 µg/mL)	1.5 µM (≈ 2.4 µg/mL)	3 µM (≈ 4.79 µg/mL)	3 µM (≈ 4.79 µg/mL)	hemolysis at 40 min, 6 µM [21]: 22%; MIC [22]: 6 µM (≈ 9.59 µg/mL); hemolysis at 40 min, 24 µM [23]: 89%
CC[C@H](C)[C@H](NC(=O)[C@H](CCCN)NC(=O)CNC(=O)[C@H](CC(C)C)NC(=O)[C@H](Cc1ccccc1)NC(=O)[C@H](CCCCN)NC(=O)[C@H](CO)NC(=O)[C@H](Cc1ccccc1)NC(=O)[C@H](Cc1c[nH]c2ccccc12)NC(=O)[C@@H]1CCCN1C(=O)[C@@H](NC(=O)[C@@H](N)Cc1ccccc1)C(C)C)C(=O)N[C@@H](CC(C)C)C(N)=O (H-FVPWFSKFLG[Orn]IL-NH2)	6 µM (≈ 9.4 µg/mL)	24 µM (≈ 37.6 µg/mL)	1%	12%	0.7%	12 µM (≈ 18.8 µg/mL)	12 µM (≈ 18.8 µg/mL)	6 µM (≈ 9.4 µg/mL)	12 µM (≈ 18.8 µg/mL)	6 µM (≈ 9.4 µg/mL)	48 µM (≈ 75.2 µg/mL)	48 µM (≈ 75.2 µg/mL)	3 µM (≈ 4.7 µg/mL)	6 µM (≈ 9.4 µg/mL)	6 µM (≈ 9.4 µg/mL)	12 µM (≈ 18.8 µg/mL)	6 µM (≈ 9.4 µg/mL)	6 µM (≈ 9.4 µg/mL)	12 µM (≈ 18.8 µg/mL)	6 µM (≈ 9.4 µg/mL)	hemolysis at 40 min, 6 µM [21]: 2%; MIC [22]: 12 µM (≈ 18.8 µg/mL); hemolysis at 40 min, 24 µM [23]: 72%
CC[C@H](C)[C@H](NC(=O)[C@H](CCCNC(=N)N)NC(=O)CNC(=O)[C@H](CC(C)C)NC(=O)[C@H](Cc1ccccc1)NC(=O)[C@H](CCCCN)NC(=O)[C@H](CO)NC(=O)[C@H](Cc1ccccc1)NC(=O)[C@H](Cc1c[nH]c2ccccc12)NC(=O)[C@@H]1CCCN1C(=O)[C@@H](NC(=O)[C@@H](N)Cc1ccccc1)C(C)C)C(=O)N[C@@H](CC(C)C)C(N)=O (H-FVPWFSKFLGRIL-NH2)	6 µM (≈ 9.65 µg/mL)	12 µM (≈ 19.3 µg/mL)	6%	42%	4.5%	6 µM (≈ 9.65 µg/mL)	6 µM (≈ 9.65 µg/mL)	6 µM (≈ 9.65 µg/mL)	3 µM (≈ 4.83 µg/mL)	3 µM (≈ 4.83 µg/mL)	> 48 µM	24 µM (≈ 38.6 µg/mL)	1.5 µM (≈ 2.41 µg/mL)	6 µM (≈ 9.65 µg/mL)	6 µM (≈ 9.65 µg/mL)	24 µM (≈ 38.6 µg/mL)	1.5 µM (≈ 2.41 µg/mL)	1.5 µM (≈ 2.41 µg/mL)	3 µM (≈ 4.83 µg/mL)	1.5 µM (≈ 2.41 µg/mL)	hemolysis at 40 min, 6 µM [21]: 10%; MIC [22]: 6 µM (≈ 9.65 µg/mL); hemolysis at 40 min, 24 µM [23]: 92%
